Data as given in the EternaBench riboswitch data.

Test system: MS2 coat protein
Test: apparent Kd, MS2 coat protein; higher = weaker binding; RNA-MaP array; FMN 200 µM where present
How it was run: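 On Illumina sequencing-chip clusters, designs were transcribed by stalled E. coli RNA polymerase and titrated with SNAP-549-labelled MS2 coat protein (0.7 or 1.5 nM, doubling to 3 µM), without and then with constant ligand, in 100 mM Tris-HCl pH 7.5, 80 mM KCl, 4 mM MgCl2, BSA, DTT, yeast tRNA and Tween-20. Apparent Kd is the median of filtered per-cluster curve fits to green signal normalised to red-channel RNA signal and control-cluster median Fmax.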

[1] = designed as: OFF switch for flavin mononucleotide, no ligand
[2] = ligand present: flavin mononucleotide, designed as: OFF switch for flavin mononucleotide
[3] = designed as: ON switch for flavin mononucleotide, no ligand
[4] = ligand present: flavin mononucleotide, designed as: ON switch for flavin mononucleotide

| Sequence | apparent Kd [1] | apparent Kd [2] | apparent Kd [3] | apparent Kd [4] |
| --- | --- | --- | --- | --- |
| AACUCUGAGAAGGAUAUACAGUGCGAAAGGACAGUAGAAGGUUUCACAUGAGGAUCACCCAUGUCGAAUAGUGA | 24.7 nM | 33.8 nM | – | – |
| AACUGUCUAAAGGAUAUGCUGGAUUAAUAUCUGGCAGAAGGUUGGACAUGAGGAUCACCCAUGUAAAUACUACC | 21.6 nM | 70.1 nM | – | – |
| AAGAAACAUGAGGAUCACCCAUGUAAAUUUAAGAGAGGAUAUCGUACAUGGAAGAUUUAACGAGAAGGCUCUAGAA | – | – | 26 nM | 16.1 nM |
| AAGAAACAUGAGGAUCACCCAUGUCACCUCACACGAGGAUAUCUGAAUCGAUUAGAUUACGGAGAAGGCGUGAUAA | – | – | 27.5 nM | 20.6 nM |
| AAGAAGUCAGGAUAUCCUGCUCGUCACUUGCGUGAUGAGUAGGAGAAGGGACAUGAGGAUCACCCAUGUAAAGG | 137 nM | 267 nM | – | – |
| AAGAGCGAUUCUCCCUUCCUACAUGAGGAUCACCCAUGUACGAGAAGGCGCCGUGUAUACAACGGUGAGGAUAUCGUACGUUAC | 5.46 nM | 10.7 nM | – | – |
| AAGGAGUUAGGAUAUGCUGCUCGUCACUUGCGUGAUGAGUAGCAGAAGGAACAUGAGGAUCACCCAUGUAAAGA | 30.2 nM | 24.2 nM | – | – |
| AAGGAUAGAGGAUAUACAUAGAUACAGAUUCAUGUGGAACUACAUGAGGAUCACCCAUGUAGAAGGCUAUCCUA | 40.1 nM | 262 nM | – | – |
| AAGGCGCUAGCAGGAUAUGUACAUGAGGAUCACCCAUGUAAAUCUGUAUCUGGUGAAGCGCAAGUAUAGAAGGGCUAACGCUGG | 4.71 nM | 6.2 nM | – | – |
| AAGGCGUCAGGAUAUCCAAUAUAUGACAUGAGGAUCACCCAUGUUUCCACUCGUACCUCCGGAGAAGGGACGAAUA | 29.1 nM | 27.5 nM | – | – |
| AAGGGUACUUUCGGAACGACAUGAGGAUCACCCAUGUAGACUGAGGAUAUCUACUACUAAGGACGGGAGAAGGCAGUGUAAUGU | 18.1 nM | 17.8 nM | – | – |
| AAGGUCAUCUGAGGAUAUCGACCUCAAAGGCUACGAGAAGGCAGACUGACAUGAGGAUCACCCAUGUACCGGGAAGAUGCCUCC | 15.8 nM | 173 nM | – | – |
| AAGUCGACGGUGAGGAUAUUAGUUGAACGACAGAUUAAGAAGGUACAUGAGGAUCACCCAUGUGGGUAGUGUUG | 96 nM | 98.6 nM | – | – |
| AAGUCGUUAGGAUAUACAUGGAUAUACAUUUAUGUAGAACUACAUGAGGAUCACCCAUGUAGAAGGAACGAAUA | 38.2 nM | 54 nM | – | – |
| AAGUCUGGACGAGGAUAUCAGUUGUAUCUGGCAUCAACAUGAGGAUCACCCAUGUUGCAAUAGGGUGAGAAGGCGUUUGGGCAA | – | – | 278 nM | 29.7 nM |
| AAUAAACAUGAGGAUCACCCAUGUAAAUGGGUACAAGGAUAUGCGAAAAGAAACAAAGAAGCAGAAGGUGUAAAGA | – | – | 836 nM | 1040 nM |
| AAUAAACUCACAGGAUAUAGCAGAGGUCGCGCGAACUUACAGGCGACUAUGCUAGAAGGGUGACCACAUGAGGAUCACCCAUGU | – | – | 944 nM | 162 nM |
| AAUAAACUCACAGGAUAUAGCCGAGGUCGCGUGAACUUACAGGCGACGAGGCUAGAAGGGUGACCACAUGAGGAUCACCCAUGU | – | – | 985 nM | 106 nM |
| AAUAACAGAGGAUAUACAAAAAUAAAAGGAAACAAAAGAAAACAUGAGGAUCACCCAUGUAGAAGGCUGAAUAA | 21.1 nM | 18.9 nM | – | – |

| Sequence | apparent Kd [1] | apparent Kd [2] | apparent Kd [3] | apparent Kd [4] |
| --- | --- | --- | --- | --- |
| AAUAACAGAGGAUAUACUAUUUUAUGUAUUUAUUAUUUUGAACAUGAGGAUCACCCAUGUAGAAGGCUGAGUAA | 27.5 nM | 23.1 nM | – | – |
| AAUAACAGAGGAUAUACUGUUUUAUGUAUUUAUUAUUUUAAACAUGAGGAUCACCCAUGUAGAAGGCUGAGUAA | 24.6 nM | 23.4 nM | – | – |
| AAUAACAGAGGAUAUACUGUUUUAUGUGUUUGUUGUUUUGAACAUGAGGAUCACCCAUGUAGAAGGCUGAUUGA | 40.2 nM | 41.3 nM | – | – |
| AAUAGGCUCGCGCAGGAUAUGGAUCAUUCCACAUGAGGAUCACCCAUGUUAAGGAGCCUUUGCAUCCAGAAGGGUGUUGGUCUUU | – | – | 97.2 nM | 17.9 nM |
| AAUAUAAAAGAGCUGGAUAAACUCACAUGAGGAUCACCCAUGUAGGAUAUCAGCACGAUAAGUGCUGAGAAGGACAACCAGCUC | 14.8 nM | 15.3 nM | – | – |
| AAUAUAAGAGCUGGUAAACUCAAAACAUGAGGAUCACCCAUGUAGGAUAUCAGCACGAUAAGUGCUGAGAAGGACAUCCAGCUC | 15 nM | 16.1 nM | – | – |
| AAUAUAGAGCUGGACUCAAAAUAAACAUGAGGAUCACCCAUGUAGGAUAUCAGCACGAUAAGUGCUGAGAAGGACAUCCAGCUC | 15.4 nM | 14.2 nM | – | – |
| AAUAUGAGCUGGAAUAAACCUAAAACAUGAGGAUCACCCAUGUAGGAUAUCAGCACGAUAAGUGCUGAGAAGGACAACCAGCUC | 14.4 nM | 13.9 nM | – | – |
| AAUAUGUGAGGAUAUAUCCACCGCGUAGGCUCGCGGUGACAAUAGAAGGUACAUGAGGAUCACCCAUGUAGGGA | 67.7 nM | 36.9 nM | – | – |
| AAUAUGUUAGGAUAUGCGAAGUCAGGACACACACUGACGAAGCAGAAGGAACAUGAGGAUCACCCAUGUAAAAA | 27.3 nM | 31.4 nM | – | – |
| AAUAUGUUGCAGAAGGUUAUUUUUAUAACGAUCCAUGUGACAUGAGGAUCACCCAUGUAAUUGAUGAAGGAUAUGCAAUAUAUU | 6.72 nM | 6.45 nM | – | – |
| AAUAUGUUGCAGAAGGUUAUUUUUAUAACGUUCCUCUUGACAUGAGGAUCACCCAUGUAAUUGUUGAAGGAUAUGCAAUAUAUU | 6.69 nM | 6.18 nM | – | – |
| AAUCAGUCAGGAUAUCGUUAAUUUAAUUGUUUGUUUUAGUUCGAGAAGGGACAUGAGGAUCACCCAUGUACUUA | 24.8 nM | 26.8 nM | – | – |
| AAUCUUUUUAUGGGAUUACAAUAUGAGGAUAUCAUUCAUUUAUACAUGAGGAUCACCCAUGUUACUGAGAAGGCAUAUAUAAUA | – | – | – | 11 nM |
| AAUGAAACUUAGAAGGCCUACAUGAGGAUCACCCAUGUGGCUUUAAGUGUAGGAGGAUAUGAGGAUGCGGGUAGGAACCCACGC | 6.37 nM | 14.8 nM | – | – |
| AAUGGCAUAGAGAAGGCGCCGCAGCUCUUCCUCCCAUCCCAACGACAUGAGGAUCACCCAUGUAGCGAGGAUAUCUAUACCGUC | 7.08 nM | 12.5 nM | – | – |
| AAUGUUUUCAUAGGAUAUUGACAUUUAUUUAUUCAAGAAGGAUGAUUACAUGAGGAUCACCCAUGUUAAAAUGGAUUAACUAGU | 54.4 nM | 162 nM | – | – |
| AAUUAAGAUCAAGGAUAUCACGUCGAAUAGACGUGAGAAGGUGAUCCAUACAUGAGGAUCACCCAUGUAUAACAUGAAUUAAUU | – | – | 923 nM | 170 nM |
| AAUUAAUUAAUACAUGAGGAUCACCCAUGUAAUUAUUAGAUCUAGGAUAUCAGCUCGUUUAGAGCUGAGAAGGAGAUCACAUGU | – | – | 19.2 nM | 14.6 nM |

| Sequence | apparent Kd [1] | apparent Kd [2] | apparent Kd [3] | apparent Kd [4] |
| --- | --- | --- | --- | --- |
| AAUUAGUGUGUGAGGAUAUUGGUGGAAUGACAUAUUAAGAAGGCACAUGAGGAUCACCCAUGUGGGAUGUCACG | 10.9 nM | 13.6 nM | – | – |
| AAUUAUUAUCGAGGAUAUCGUAUUGAAAUAAUAUGAGAAGGCGGGAUAAACAUGAGGAUCACCCAUGUGAGCCUGAUGCUUGUG | 19.2 nM | 35.4 nM | – | – |
| AAUUAUUAUUGAGGAUAUGGUAGUGAAACACUACCAGAAGGCGGUAUAAACAUGAGGAUCACCCAUGUGAGCCUGAUGCUUAUG | 24.2 nM | 44.2 nM | – | – |
| AAUUAUUUACAGAAGGAGUAAGAUUUUGUAUUACUAGGAUAUGUUAACAUGAGGAUCACCCAUGUGUUUGUAGGUUUUUUAUGU | 12.2 nM | 8.54 nM | – | – |
| AAUUCACAUGAGGAUCACCCAUGUAUUGCGAGCGCGAUUACGUAGGAUAUCCAUCAAAACAGAUAGGAGAAGGGCGUACUAUCU | – | – | 253 nM | 185 nM |
| AAUUCACAUGAGGAUCACCCAUGUCAGGAUAUGGUUUCACGUGUUUCUUUGCUUGAGGCCAGAAGGGACAGCUA | 71.8 nM | 94.4 nM | – | – |
| AAUUCACAUGAGGAUCACCCAUGUCAGGAUAUGGUUUCACGUUUUUCUUUUCUUGAGGCCAGAAGGGACAGCUA | 67.6 nM | 79.1 nM | – | – |
| AAUUCGUCAGGAUAUGCAUGUAGUUGCUACAUUUCGCCGUUGCAGAAGGGACAUGAGGAUCACCCAUGUAAGUC | 33.1 nM | 34.2 nM | – | – |
| AAUUGACACGUAGGAUAUCGCUCUUAUUUAACACGAGAAGGACGUACAUGAGGAUCACCCAUGUUAAAUGGUGUAGAUUAGUUG | 153 nM | 481 nM | – | – |
| AAUUGCCUAGGAUAUACUUGGGCCCGCUCAUACUCCAAUGGACAUGAGGAUCACCCAUGUAGAAGGAGGACCCA | 17.2 nM | 39.4 nM | – | – |
| AAUUUAAUACAUGAGGAUCACCCAUGUAAAUUAAUUAAGAUCAAGGAUAUCAGCUCGAUUAGAGCUGAGAAGGUGAUCACAUGU | – | – | 368 nM | 99.4 nM |
| AAUUUACAGCUAGGAUAUACAUGAGGAUCACCCAUGUAACGAUCGGAUCUUAUGAUCGUGUCCGUGUAGAAGGAGCAAAUAAGA | 6.97 nM | 7.4 nM | – | – |
| AAUUUGCACGCAGGAUAUCGAUAUAAAAGCUGACGAGAAGGGCGGUACAUGAGGAUCACCCAUGUGAACGCCGGGUGGUCUCGU | 6.55 nM | 9.34 nM | – | – |
| ACACAACAUGAGGAUCACCCAUGUUUUCGAUUCACAGGAUAUGGGACAUCCGGAGGGUGACCAGAAGGGUGACUCG | – | – | 29.9 nM | 18.8 nM |
| ACACAUGAGGAUCACCCAUGUAGCUGGCAUCUGCGCCAGCCACAGGAUAUACGGCAACACAAACCGUAGAAGGGUGAUAAACAC | – | – | 59.5 nM | 35.5 nM |
| ACACAUGAGGAUCACCCAUGUAGCUGGCGUCUGCACCAGCCACAGGAUAUACGGCAACACAAACCGUAGAAGGGUGAUAAACAC | – | – | 56.3 nM | 27.3 nM |
| ACAGGCUUCGAGAAGGACAUGAGGAUCACCCAUGUGCGUGUGAAGCAGCCGUGAGGCUGCAUCAUGUAGGAUAUCGGAGUCUGC | 73 nM | 557 nM | – | – |
| ACAGGUGCAGGAUAUACAUGAGGAUCACCCAUGUGAUUAGCAGUCCUCGGACUGCAAUGUAGAAGGGCACCUGU | 327 nM | 1120 nM | – | – |
